Measured values of several laboratories.
Lines come from different studies, so protocols differ.
Cell line: A549
Read-out: cell growth or viability

With `COc1ccc(NC(=O)Nc2ccc(OCc3nccc(OC)c3OC)cc2)cc1` the IC50 was 16.7 µM (MTT; 72 h).
With `C=CC(=O)Nc1cc(Nc2nc(N3CCc4sccc4C3)c3cccnc3n2)c(OC)cc1N1CCN(C(C)=O)CC1` the IC50 was over 50 µM (MTT).
With `COc1ccccc1NCCCNCC(O)COc1cccc2[nH]c3ccccc3c12` (centres unmarked) the IC50 was 10.8 µM (CCK-8; 72 h).
The IC50 of `COc1ccc2c(c1)/C(=N/NC(=O)c1cc3ccccc3[nH]1)C(=O)N2C` is reported as 1.93 µM.
With `c1ccc2cc(-c3nnc(NC4CCCCC4)[nH]3)ccc2c1` the IC50 was 1.22 µM (48 h).
`CN1C(=O)/C(=N\NC(=O)c2cc3ccccc3[nH]2)c2cc(F)ccc21` has an IC50 of 2.82 µM.
`O=C1NCCc2[nH]c(-c3ccncc3)cc21` has an IC50 of over 10 µM.
With `COc1c(C)c(OS(=O)(=O)c2ccc3ccccc3c2)c(C)c(OS(=O)(=O)c2ccc3ccccc3c2)c1C(=O)/C=C/c1ccccc1` the IC50 was over 50 µM (SRB; 72 h).
With `COc1ccccc1CCNCC(O)COc1cccc2[nH]c3ccccc3c12` (centres unmarked) the IC50 was 13.3 µM (CCK-8; 72 h).
For `Cc1cccc(-n2ncc(Br)c(Br)c2=O)c1`, the IC50 was 1.62 µM (resazurin; 96 h).
`C=C(Cl)C(=O)Nc1cc(Nc2nc(N3CCSCC3)c3sccc3n2)c(OC)cc1N(C)CCN(C)C` gave an IC50 of 0.098 µM (MTT).
The IC50 of `CC(=O)O[C@H]1C(=O)[C@@]2(C)[C@H]([C@H](OC(=O)c3ccccc3)[C@]3(O)C[C@H](OC(=O)[C@H](O)[C@@H](NC(=O)c4ccccc4)c4ccccc4)C(C)=C1C3(C)C)[C@]1(OC(C)=O)CO[C@@H]1C[C@@H]2O` is reported as 0.0025 µM (SRB).
The IC50 of `O=C(CN1C(=O)/C(=C/c2ccc(Cl)cc2)SC1=S)Nc1ccccc1` is reported as 14.3 µM (MTT).
`C=CC(=O)Nc1cc(Nc2nc(N3CCc4sccc4C3)c3cccnc3n2)c(OC)cc1N(C)CCN(C)C` has an IC50 of 21.9 µM (MTT).
The IC50 of `CCN(CC)C(=S)NC(=O)c1ccc2ccccc2c1` is reported as 4.76 µM (48 h).
`COc1cc2ncnc(Nc3ccc(F)c(Cl)c3)c2cc1NC(=O)N/N=C/CN1CCCC1` has an IC50 of 5.67 µM (MTT; 72 h).
With `O=C(/N=C1\S/C(=C\c2ccc(Cl)cc2)C(=O)N1C1CCCCC1)c1ccc2ccccc2c1` the IC50 was 17.6 µM (48 h).
`COc1cc2ncnc(Nc3ccc(F)c(Cl)c3)c2cc1NC(=O)N/N=C/c1cccn1CCCN1CCCC1` gave an IC50 of 2.45 µM (MTT; 72 h).
With `Cc1ccc(NC(=O)CSc2nnc(Cn3cnc4c3c(=O)n(C)c(=O)n4C)n2-c2ccccc2)cc1C` the IC50 was 198 µM (MTT).
`Oc1ncnc2cc(Nc3nc(-c4ccc(F)cc4)cs3)ccc12` gave an IC50 of 19 µM (MTT).
`COc1cc2ncnc(Nc3ccc(F)c(Cl)c3)c2cc1NC(=O)N/N=C/c1cccn1CCCN1CCOCC1` has an IC50 of 1.86 µM (MTT; 72 h).
The IC50 of `COCCCOc1ccnc(COc2ccc(NC(=O)Nc3ccc(Cl)c(C(F)(F)F)c3)cc2)c1C` is reported as 6.19 µM (MTT; 72 h).
`COc1cc([C@@H]2c3cc4c(cc3[C@@H](O[C@@H]3O[C@@H]5CO[C@@H](C)O[C@H]5[C@H](O)[C@H]3O)[C@H]3COC(=O)[C@H]23)OCO4)cc(OC)c1O` has an IC50 of 2 µM (MTT; 72 h).
For `COc1cc(N(C)CCN(C)C)c(NC(=O)C=C(C)C)cc1Nc1nc(Nc2cnn(C)c2)c2sccc2n1`, the IC50 was 1.56 µM (MTT).
With `COc1c(C)cnc(COc2ccc(NC(=O)Nc3ccc(F)cc3)cc2)c1C` the IC50 was 13.2 µM (MTT; 72 h).
`CNC(=O)c1cc(Oc2ccc(NC(=O)Nc3ccc(Cl)c(C(F)(F)F)c3)cc2)ccn1` gave an IC50 of over 40 µM (MTT; 24 h).
The IC50 of `COc1cc([C@@H]2c3cc4c(cc3[C@@H](O[C@@H]3O[C@@H]5CO[C@@H](C)O[C@H]5[C@H](O)[C@H]3O)[C@H]3COC(=O)[C@H]23)OCO4)cc(OC)c1O` is reported as 11.9 µM (MTT; 48 h).
`COC1=C2C[C@@H](C)C[C@H](OC)[C@H](O)[C@@H](C)/C=C(\C)[C@H](OC(N)=O)[C@@H](OC)/C=C\C=C(/C)C(=O)NC(=CC1=O)C2=O` has an IC50 of 0.3 µM (SRB; 72 h).
The IC50 of `Cc1ccc(-c2csc(Nc3ccc4c(O)ncnc4c3)n2)cc1` is reported as 27 µM (MTT).
The IC50 of `CC1=C(O)C(=O)C=C2C1=CC=C1[C@@]2(C)CC[C@@]2(C)[C@@H]3C[C@](C)(C(=O)OCCCCCCCO)CC[C@]3(C)CC[C@]12C` is reported as over 100 µM (MTT; 48 h).
The IC50 of `COCCCOc1ccnc(COc2ccc(NC(=O)Nc3cccc(C(F)(F)F)c3)cc2)c1C` is reported as 4.38 µM (MTT; 72 h).
For `COc1cc2ncnc(Nc3ccc(F)c(Cl)c3)c2cc1NC(=O)N/N=C/CN(C)C`, the IC50 was 5.52 µM (MTT; 72 h).
With `COc1ccccc1/C=C/CNCC(O)COc1cccc2c1[nH]c1ccccc12` (centres unmarked) the IC50 was 11.2 µM (CCK-8; 72 h).
`O=C(N/N=C/c1cccn1CCN1CCOCC1)Nc1cc2c(Nc3ccc(F)c(Cl)c3)ncnc2cc1O[C@H]1CCOC1` gave an IC50 of 1.32 µM (MTT; 72 h).
The IC50 of `CCC(=O)Nc1cc(Nc2nc(N3CCc4sccc4C3)c3cccnc3n2)c(OC)cc1N1CCC(N(C)C)CC1` is reported as 1.25 µM (MTT).
With `O=C(NNC(=O)c1ccc(Nc2nccc(-c3ccccn3)n2)cc1)NC1CCCC1` the IC50 was over 40 µM (MTT).
With `CS(=O)(=O)c1ccc(-n2cc(/C=N/N=c3\[nH]c(-c4ccc([N+](=O)[O-])cc4)cs3)c(-c3ccc([N+](=O)[O-])cc3)n2)cc1` the IC50 was 22.2 µM (MTT; 48 h).
With `COc1ccccc1CCCNCC(O)COc1cccc2[nH]c3ccccc3c12` (centres unmarked) the IC50 was 11.8 µM (CCK-8; 72 h).
For `Cc1ccc(C)n1-c1ccc(-c2nnc(-c3ccccc3Cl)[nH]2)cc1`, the IC50 was 228 µM (MTT; 72 h).
`CC1=C(O)C(=O)C=C2C1=CC=C1[C@@]2(C)CC[C@@]2(C)[C@@H]3C[C@](C)(C(=O)OCCCCO)CC[C@]3(C)CC[C@]12C` has an IC50 of 3.06 µM (MTT; 48 h).
`COc1ccc(C(=O)O[C@@H]2CN3Cc4c(cc5c(c4OC)OCO5)[C@@]24C=C[C@H](OC)C[C@@H]34)cc1` has an IC50 of over 10 µM (WST-1).
